Bioassay records (PubChem BioAssay)
Rin1 Abl inh – human Rin1-Abl interaction inhibition | P00519+Q13671 | TR-FRET Rin1/Abl binding, biochemical | inhibition, % at 7.35 µM | 360,000 compounds, 0.4% hits; in the data active means inhibition above about 5%, passing the limit was not always enough
ERp5 inh – inhibitors of human ERp5; Q15084; ERp5 insulin aggregation, absorbance 650 nm, 90 min; inhibition, % at 9.99 µM; 350,000 compounds, 0.05% hits; AID 651711;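 active means mean replicate inhibition above about 25%, with every replicate also reaching it, limit read from the data, passing the limit was not always enough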
ERAP1 inh – blocks human ERAP1 aminopeptidase activity. 340,000 compounds, 0.15% hits. recombinant ERAP1, Leu-AMC fluorescence, 60 min. inhibition, % at 10.7 µM. Q9NZ08;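 active means mean replicate inhibition of at least 30%, or all replicates individually reaching that 30% level; inactive means mean below 30% and not every replicate reaching it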;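 further: 0% = neutral control wells and 100% = L-leucinethiol positive control wells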
CAL PDZ FP-1 – blocks peptide binding to the human CAL PDZ domain | purified CAL PDZ, TMR-peptide fluorescence polarization, 1 h | inhibition, % at 24.9 µM | 300,000 compounds, 0.92% hits | AID 602252;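 active means mean inhibition of at least 30% with at least half of replicates also reaching 30%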;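 further: 0% = DMSO neutral control and 100% = excess unlabeled competitor peptide PRC23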
CAL PDZ FP-2 – blocks peptide binding to human CAL PDZ domain; purified CAL PDZ, TMR-peptide fluorescence polarization, 1 h; inhibition, % at 20 µM; Q9HD26; 330,000 compounds, 0.02% hits;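 active means highest replicate inhibition of at least 40%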;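 further: plate controls were DMSO neutral control wells for no effect and unlabeled competitor peptide control wells for full effect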
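Material: tagged CAL PDZ protein CerCALP, purified; buffer or medium: sodium phosphate/NaCl buffer pH 7.4 with TCEP, IgG, Thesit; also added: fluorescent TMR peptide probe; schedule: 1 h incubation at room temperature before polarization reading; technique: fluorescence polarization from S- and P-plane intensities, G-factor corrected; control set: unlabelled peptide and DMSO controls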
PDI turbidity – PDI (human) enzyme inhibition; P07237; PDI insulin aggregation turbidity, A650, 90 min; inhibition, % at 10 µM; 350,000 compounds, 0.052% hits; AID 588391;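 active means mean inhibition across replicates of 30% or more, whatever share of single replicates reach that level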
Rin1-Abl confirm – Rin1-Abl interaction inhibition confirmation. 1,300 compounds, 49% hits. shares compounds with Rin1 Abl inh. TR-FRET Rin1-Abl binding, purified proteins. AID 602124. inhibition, % at 7.35 µM
GFP quench – GFP fluorescence interference artifact; shares compounds with Rin1 Abl inh; 1,300 compounds, 8.5% hits; inhibitors/quenchers counterscreen; inhibition, % at 6.75 µM; AID 602125;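 further: ABL1-eGFP fusion protein alone without its partner RIN1-SBP; 0% = protein with vehicle and 100% = wells lacking protein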
GFP quench dose – GFP fluorescence interference dose response | 230 tested, under 10 active | AID 602182 | GFP fluorescence interference/quenching counterscreen | shares compounds with Rin1 Abl inh | IC50, µM; call rule not given here;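 further: ABL1-eGFP fusion protein alone without its RIN1 binding partner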
Numbers without * were called inactive; . = no result shown. Sampled rows, rich in hits. Any-hit rate of the full collection: about 1.1%. Unless noted, no stated cut-off is given here; in the data, active means inhibition above about 6.5%; inactive means the rest.

SMILES	Rin1 Abl inh	ERp5 inh	ERAP1 inh	CAL PDZ FP-1	CAL PDZ FP-2	PDI turbidity	Rin1-Abl confirm	GFP quench	GFP quench dose
CCCC(C)C(=O)NC1CCSC1=O (stereo not given)	4.9*	.	.	.	-2	6	0	-1	.
C/C=C/c1ccc(C2[C@@H]3CN(C(=O)C4CCOCC4)C[C@H]2N3)cc1 (stereo not given in full)	.	2	1	.	.	.	.	.	.
N#CC1c2ccccc2-n2nncc2CN1S(=O)(=O)c1ccccc1 (stereo not given)	10*	-7	-1	-2	2	-3	3	0	.
O=c1[nH]c2ccccc2n1C1CCN(C(c2nnnn2C2CCCCC2)C2CC2)CC1 (stereo not given)	74*	2	-2	.	.	.	74*	-1	>68
Cc1nc2c(=O)n(C)c(=O)nc-2n(C)n1	37*	.	.	-6	0	189*	45*	0	>68
CC=Cc1ccc2n(c1=O)C[C@H]1[C@H](CO)[C@@H](C(=O)O)[C@@H]2N1S(=O)(=O)c1ccccc1F (mixture of isomers)	.	-3	4	.	.	.	.	.	.
O=c1[nH]c(=O)n(-c2ccc(Br)cc2)c(O)c1C=NC(CO)(CO)CO	6.0*	4	-3	.	.	0	-1	-1	.
Brc1ccc(Oc2cc(Br)c(Br)cc2Br)c(Br)c1	8.2*	8	-4	-2	0	.	13*	-2	.
O=c1[nH]c2ccccc2n1C1CCN(C(c2nnnn2C2CCCC2)C2CC2)CC1 (stereo not given)	31*	0	2	.	.	.	23*	0	>68
C/C=C/c1ccc([C@H]2[C@@H](CO)N3CCCCN(C(=O)Cc4ccncc4)C[C@H]23)cc1	.	-1	4	.	.	.	.	.	.
